{"source": "PubChem BioAssay", "note": "Unmarked numbers belong to inactive results.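 How the source made its calls, unless noted: active means viability increase at or above a cutoff of the median across tested compounds plus 3 SD (cut at about 8.5% in these data, passing the limit was not always enough); inconclusive means some gains above the cutoff, reason not given; inactive means the rest.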"}
{"assay": "S. cerevisiae growth inhibition in restrictive medium, OD615, pilot screen, restrictive growth control, yeast lifespan reduction project (AID 706;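 active means growth inhibition above a set limit, 3 SD over mean compound inhibition, in both replicates, cut at about 43% in these data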;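 further: modified DeaD lifespan yeast strain shifted to restrictive glucose medium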)", "settings": "OD615, 48 h, at 10 µM, hits give high values", "method_in_brief": "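material = engineered S. cerevisiae DeaD strain | buffer or medium = glucose-based CSMM-D restrictive medium | dosing = one concentration, 10 µM final, 0.25% DMSO | schedule = 4 h pre-growth plus 48 h compound exposure, 30 °C | detection = OD615 absorbance reading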", "units": {"growth inhibition": "%"}}
{"smiles": "CC(c1ccccc1)C(CC(=O)O)C(=O)NC1CCCCC1", "note": "(centres undefined)", "growth inhibition": -1.39}
{"smiles": "Cc1cc(C2N=C(N)Nc3nc4ccccc4n32)c(C)n1-c1ccccc1Cl", "note": "(centres undefined)", "growth inhibition": -33.7}
{"smiles": "CCOCCn1c(SCCc2ccccc2)nc2c1c(=O)[nH]c(=O)n2C", "growth inhibition": 10.7}
{"smiles": "CSc1ccc(S(=O)(=O)N2CCN(Cc3ccc4c(c3)OCO4)CC2)cc1", "growth inhibition": 14.3}
{"smiles": "CC(=O)N1C(C(=O)O)CSC1c1ccc(C)cc1", "note": "(centres undefined)", "growth inhibition": 8.76}
{"smiles": "Cc1cc(=O)[nH]c(SCc2cc(Cl)ccc2OC(F)F)n1", "growth inhibition": 15.1}
{"smiles": "C=CCn1c(=NC(=O)C2CC2)sc2cc(NC(C)=O)ccc21", "growth inhibition": -3.58}
{"smiles": "O=C(O)c1ccc(-n2nnnc2SCc2ccccc2F)cc1", "growth inhibition": 6.63}
{"smiles": "O=C(O)C1(P(=O)(c2ccccc2)c2ccccc2)CCC1", "growth inhibition": -5.79}
{"smiles": "CCOC(=O)C1=C(C)NC(=O)NC1c1ccc(C)o1", "note": "(centres undefined)", "growth inhibition": 7.96}
{"smiles": "O=C1c2ccccc2-c2ncnc3c(N4CCOCC4)cc(N4CCOCC4)c1c23", "growth inhibition": -3.37}
{"smiles": "CCCC(=O)Nc1nnc(-c2ccc(Cl)s2)o1", "growth inhibition": 2.92}
{"smiles": "O=C(COc1ccccc1)Nc1ccc(S(=O)(=O)N2CCCC2)cc1", "growth inhibition": -12.5}
{"smiles": "COc1cccc(N2CCN(C(=O)CN(C)S(=O)(=O)c3ccc4c(c3)CCC(=O)N4)CC2)c1", "growth inhibition": -13.8}
{"smiles": "CC(C)(C)c1ccc(-c2cc(N)n[nH]2)cc1", "growth inhibition": 13.2}
{"smiles": "CCCOC(=O)c1ccc(-n2nnnc2SCC(=O)N2CCCCC2)cc1", "growth inhibition": -5.64}
{"smiles": "CCOc1ccc(-c2cc(CCCC(=O)NCc3ccco3)no2)cc1", "growth inhibition": -4.02}
{"smiles": "Nc1nnc(N2CCc3ccccc32)s1", "growth inhibition": 16.4}
{"smiles": "O=C(NC1CCN(Cc2ccccc2)CC1)C1CCN(c2nnc(-n3cccc3)s2)CC1", "growth inhibition": -0.61}
{"smiles": "CCn1c(C(C)NC(=O)Cc2ccccc2)nc2ccccc21", "note": "(centres undefined)", "growth inhibition": -17.6}
{"smiles": "CC1(C)Cc2c(C#N)c(NC3CCCCC3)nc(-c3ccco3)c2CO1", "growth inhibition": -17.4}
{"smiles": "O=C(NCc1ccc(F)cc1)c1cnc2n(c1=O)CCS2", "growth inhibition": -2.23}
{"smiles": "Cc1sc2nc(SCC(=O)N3CCCC3)[nH]c(=O)c2c1C", "growth inhibition": -6.9}
{"smiles": "CC1Cc2nc(SCC(=O)N3CCOCC3)n(-c3ccccc3)c(=O)c2S1", "note": "(centres undefined)", "growth inhibition": -11.7}
{"assay": "doxorubicin toxicity protection in MRP-1 cells – H69AR cells, CellTiter-Glo, duplicate, MRP-1 activator project, pilot screen (AID 807);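 further: compound pretreatment 18-22 h then 72 h combined with doxorubicin; 0% = doxorubicin alone and 100% = vehicle without doxorubicin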", "settings": "H69AR viability with doxorubicin, CellTiter-Glo luminescence; at 10 µM; hits give high values", "units": {"viability increase": "%"}}
{"smiles": "Cc1oc(-c2cccs2)nc1CS(=O)CC(=O)NCCc1ccccc1", "note": "(centres undefined)", "viability increase": -0.31}
{"smiles": "CCN(CC)C(=O)C1CCCN(C/C=C/c2ccccc2)C1", "note": "(centres undefined)", "viability increase": -0.55}
{"smiles": "c1ccc(Cn2c(CSc3nnnn3-c3ccccc3)nc3ccccc32)cc1", "viability increase": -2.93}
{"smiles": "COc1ccc(-c2cn3c(C)c(C(=O)NC(C)(C)C)sc3n2)cc1", "viability increase": -5.94}
{"smiles": "C/C=C/Cn1c(N(C)Cc2ccccc2)nc2c1c(=O)[nH]c(=O)n2C", "viability increase": 0.04}
{"smiles": "CCC1CC(C)(C(=O)Nc2ccc(S(N)(=O)=O)cc2)OC1=O", "note": "(centres undefined)", "viability increase": 1.12}
{"smiles": "Cc1cccn2cc(-c3ccc(F)cc3)nc12", "viability increase": -4.81}
{"smiles": "CC1CCCCN1C(=O)c1ccccc1NC(=O)c1ccco1", "note": "(centres undefined)", "viability increase": -2.69}
{"smiles": "COCCNS(=O)(=O)c1ccc(C2CNC(=O)C2)cc1", "note": "(centres undefined)", "viability increase": -1.08}
{"smiles": "COc1cccc(OCC(=O)N(Cc2nc(-c3ccc(Cl)cc3)no2)C(C)C)c1", "viability increase": 2.88}
{"smiles": "COC(=O)C1C(=O)c2c([nH]c(C(=O)OC3CCCC3C)c2C)CC1C", "note": "(centres undefined)", "viability increase": 3.21}
{"smiles": "O=C(Cn1c(S(=O)(=O)Cc2ccccc2)nc2ccccc21)N1CCCCC1", "viability increase": -6.5}
{"smiles": "COc1ccc(Cl)cc1NC(=O)CSc1nnc(Cn2c(=O)sc3ccccc32)n1C", "viability increase": -2.64}
{"smiles": "Cc1cc(C)c(C)c(OCC(=O)NCCN(C)C)c1", "viability increase": -1.08}
{"smiles": "COC(=O)c1ccc(C2C(C(C)=O)=C(C)Nc3ncnn32)cc1", "note": "(centres undefined)", "viability increase": -1.07}
{"smiles": "CCOC(=O)Cn1c(=O)oc2cc(S(=O)(=O)Nc3c(C)cc(C)cc3C)ccc21", "viability increase": -2.56}
{"smiles": "CC(c1ccccc1)C(CC(=O)O)C(=O)NC1CCCCC1", "note": "(centres undefined)", "viability increase": -0.07}
{"smiles": "Cc1cc(C2N=C(N)Nc3nc4ccccc4n32)c(C)n1-c1ccccc1Cl", "note": "(centres undefined)", "viability increase": -4.14}
{"smiles": "CCOCCn1c(SCCc2ccccc2)nc2c1c(=O)[nH]c(=O)n2C", "viability increase": -1.92}
{"smiles": "CSc1ccc(S(=O)(=O)N2CCN(Cc3ccc4c(c3)OCO4)CC2)cc1", "viability increase": -4.46}
{"smiles": "CC(=O)N1C(C(=O)O)CSC1c1ccc(C)cc1", "note": "(centres undefined)", "viability increase": -0.04}
{"smiles": "Cc1cc(=O)[nH]c(SCc2cc(Cl)ccc2OC(F)F)n1", "viability increase": -1.54}
{"smiles": "C=CCn1c(=NC(=O)C2CC2)sc2cc(NC(C)=O)ccc21", "viability increase": -4.77}
{"smiles": "O=C(O)c1ccc(-n2nnnc2SCc2ccccc2F)cc1", "viability increase": 1.71}
{"smiles": "O=C(O)C1(P(=O)(c2ccccc2)c2ccccc2)CCC1", "viability increase": -0.11}
{"smiles": "CCOC(=O)C1=C(C)NC(=O)NC1c1ccc(C)o1", "note": "(centres undefined)", "viability increase": -1.92}
{"smiles": "O=C1c2ccccc2-c2ncnc3c(N4CCOCC4)cc(N4CCOCC4)c1c23", "viability increase": -7.53}
{"smiles": "CCCC(=O)Nc1nnc(-c2ccc(Cl)s2)o1", "viability increase": -3.1}
{"smiles": "O=C(COc1ccccc1)Nc1ccc(S(=O)(=O)N2CCCC2)cc1", "viability increase": -1.84}
{"smiles": "COc1cccc(N2CCN(C(=O)CN(C)S(=O)(=O)c3ccc4c(c3)CCC(=O)N4)CC2)c1", "viability increase": -2.87}
{"smiles": "CC(C)(C)c1ccc(-c2cc(N)n[nH]2)cc1", "viability increase": -2.81}
{"smiles": "CCCOC(=O)c1ccc(-n2nnnc2SCC(=O)N2CCCCC2)cc1", "viability increase": -0.35}
{"smiles": "CCOc1ccc(-c2cc(CCCC(=O)NCc3ccco3)no2)cc1", "viability increase": -2.79}
{"smiles": "Nc1nnc(N2CCc3ccccc32)s1", "viability increase": -4.19}
{"smiles": "O=C(NC1CCN(Cc2ccccc2)CC1)C1CCN(c2nnc(-n3cccc3)s2)CC1", "viability increase": -2.59}
{"smiles": "CCn1c(C(C)NC(=O)Cc2ccccc2)nc2ccccc21", "note": "(centres undefined)", "viability increase": -1.21}
{"smiles": "CC1(C)Cc2c(C#N)c(NC3CCCCC3)nc(-c3ccco3)c2CO1", "viability increase": -6.33}
{"smiles": "O=C(NCc1ccc(F)cc1)c1cnc2n(c1=O)CCS2", "viability increase": 2.85}
{"smiles": "Cc1sc2nc(SCC(=O)N3CCCC3)[nH]c(=O)c2c1C", "viability increase": -1.34}
{"smiles": "CC1Cc2nc(SCC(=O)N3CCOCC3)n(-c3ccccc3)c(=O)c2S1", "note": "(centres undefined)", "viability increase": -0.68}
